Laboratory results: paper PMC4486263 (Journal of biomolecular screening, 2014)
“Also recorded” adds a separate entry of the source. Values belong to the molecule of their own block, whether it stands above or below them.

Experiments:
[1] = biological target: T1, Six1-Eya2 interaction (Homo sapiens, UniProt O00167+Q15475); assay: Counterscreen AlphaScreen assay, Six1-Eya2; assay type: binding; settings: 20 nM to 50 μM
T1 sequence (Q15475 1-284): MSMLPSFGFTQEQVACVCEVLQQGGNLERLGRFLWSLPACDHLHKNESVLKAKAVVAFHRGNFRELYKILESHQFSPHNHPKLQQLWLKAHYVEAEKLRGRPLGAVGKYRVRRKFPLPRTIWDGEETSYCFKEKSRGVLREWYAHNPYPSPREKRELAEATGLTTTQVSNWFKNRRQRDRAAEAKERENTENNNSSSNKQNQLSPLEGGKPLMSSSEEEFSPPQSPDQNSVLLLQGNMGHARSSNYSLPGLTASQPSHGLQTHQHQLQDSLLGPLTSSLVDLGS
T1 sequence (O00167 1-538): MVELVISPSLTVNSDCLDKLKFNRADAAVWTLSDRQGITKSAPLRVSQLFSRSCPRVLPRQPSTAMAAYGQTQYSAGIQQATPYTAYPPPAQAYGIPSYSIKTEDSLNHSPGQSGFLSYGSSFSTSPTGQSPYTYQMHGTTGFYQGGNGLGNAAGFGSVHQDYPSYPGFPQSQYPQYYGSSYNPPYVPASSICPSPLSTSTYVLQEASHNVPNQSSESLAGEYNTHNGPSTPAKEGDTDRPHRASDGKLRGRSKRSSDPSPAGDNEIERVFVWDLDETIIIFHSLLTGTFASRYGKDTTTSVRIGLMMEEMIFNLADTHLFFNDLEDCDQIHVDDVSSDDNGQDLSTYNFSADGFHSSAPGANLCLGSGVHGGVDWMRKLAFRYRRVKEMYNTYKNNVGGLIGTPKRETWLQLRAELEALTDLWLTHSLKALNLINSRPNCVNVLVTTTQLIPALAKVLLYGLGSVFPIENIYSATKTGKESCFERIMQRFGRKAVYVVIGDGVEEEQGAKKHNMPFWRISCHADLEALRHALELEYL
How it was run: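 Counterscreen AlphaScreen with 200 nM 6xHis-Eya2 and GST-Six1 in 50 mM Tris pH 8.0, 250 mM NaCl, 0.05% BSA, 0.02% Tween-20. Test compound was added at 20 nM to 50 μM. Glutathione donor and Ni-chelate acceptor beads were added from a 25 ng/μL (each) bead solution. Incubated 2 h at 25 °C, then read in AlphaScreen mode.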

[2] = biological target: CtBP1-E1A peptide interaction (Homo sapiens, UniProt Q13363); assay: Fluorescence polarization assay with FITC-labeled E1A 14-mer peptide; assay type: binding; settings: for disruption of the CtBP1-peptide interaction (in words): up to 100 μM
[3] = biological target: T2, CtBP1-E1A interaction (Homo sapiens, UniProt Q13363); assay: CtBP1-E1A AlphaScreen assay; assay type: binding; settings: for disruption of the CtBP1-E1A interaction (in words): up to 100 μM
[4] = test system: lactate dehydrogenase; assay: Lactate dehydrogenase enzymatic assay; assay type: biochemical
How it was run: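 Lactate dehydrogenase at 5 nM in PBS with 100 μM NADH. Incubated with 5 μM pyruvate or varying test compound concentrations for 1 min at 30 °C. NADH consumption monitored spectrophotometrically at 340 nm; activity as nmol/min/mg protein.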

[5] = biological target: T2, CtBP1-E1A interaction; assay: Competitive ELISA; assay type: binding; settings: read-out: IC50, disruption of the CtBP1-E1A interaction
How it was run: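 Plates coated with His-tagged CtBP1 (E. coli-expressed, Ni-affinity then size-exclusion purified) in 50 mM Tris pH 8.0, 250 mM NaCl, 1 h at 25 °C. Blocked 1 h with 1% BSA/0.05% Tween-20 in 50 mM Tris pH 8.0, 250 mM NaCl, 1 mM TCEP. GST-Ad5 E1A was added with increasing test compound concentrations in triplicate for 1 h at 25 °C. Detection used rabbit anti-GST (1:1500), then goat anti-rabbit (1:2500), 1 h each, and ABTS absorbance.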

[6] = test system: NCI 60 tumor-cell panel; settings: ref http://dtp.nci.nih.gov/; cited from earlier work
[7] = test system: MEF3 promoter (SIX1 transcriptional complex); assay: MEF3 promoter luciferase reporter assay in H1299 cells; assay type: cell-based; settings: 18 hrs, normalized to Renilla
How it was run: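 H1299 cells were seeded at 2000 cells/well and adhered overnight. FuGENE 6 transfection used 60 ng/well pGL3-MEF3 promoter, 40 ng/well Six1, 30 ng/well Eya2 and 14 ng/well Renilla luciferase. After 10 h, cells were treated with varying test compound concentrations for 18 h. Dual-luciferase read-out after passive lysis, with Firefly normalised to Renilla.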

[8] = biological target: CtBP1 (Homo sapiens, UniProt Q13363); assay: CtBP1 enzymatic assay; assay type: biochemical; settings: NADH oxidation, 340 nm
How it was run: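 E. coli-expressed His-CtBP1 (2 μM) in PBS with NADH. Test compound was added at increasing concentrations in 100 μL reactions after a 2 min incubation at 30 °C. Substrate reduction followed as NADH disappearance at 340 nm by spectrophotometer. Activity expressed as nmol NADH/min/mg protein.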

[9] = test system: CtBP1-mediated repression of the E-cadherin promoter; assay: E-cadherin promoter luciferase reporter assay in H1299 cells; assay type: cell-based; settings: 18 hrs, normalized to Renilla
How it was run: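 H1299 cells were seeded at 2000 cells/well and adhered overnight. FuGENE 6 transfection used 30 ng/well pGL3-E-cadherin promoter plus 10 ng/well Renilla luciferase. After 10 h, cells were treated with varying test compound concentrations for a further 18 h. Passive lysis, then dual-luciferase measurement with Firefly normalised to Renilla.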

Compound: O.c1cnc2c(c1)ccc1cccnc12 [10-phenanthroline monohydrate]
inhibition of the Six1-Eya2 interaction [1]: efficiently inhibited

Compound: CCCn1c(=O)c2[nH]c(C3CCCC3)nc2n(CCCOC(=O)c2ccc(S(=O)(=O)F)cc2)c1=O [FSCPX]
inhibition of the Six1-Eya2 interaction [1]: did not inhibit
disruption of the CtBP1-peptide interaction (in words) [2]: inactive; also recorded: unable to disrupt

Compound: CSCCC(=O)C(=O)O [MTOB, 4-methylthio-2-oxobutanoic acid]
disruption of the CtBP1-peptide interaction (in words) [2]: ineffective at disrupting the interaction; also recorded: unable to inhibit
disruption of the CtBP1-E1A interaction (in words) [3]: ineffective at disrupting the interaction; also recorded: unable to inhibit; also recorded: unable to affect the protein interaction

Compound: CCCCc1ccc(C(=O)O)nc1 [fusaric acid]
inhibition of the Six1-Eya2 interaction [1]: did not inhibit
disruption of the CtBP1-peptide interaction (in words) [2]: inactive; also recorded: unable to disrupt

Compound: Nc1c(S(=O)(=O)O)cc(Nc2ccc(Nc3nc(Cl)nc(Nc4cccc(S(=O)(=O)O)c4)n3)c(S(=O)(=O)O)c2)c2c1C(=O)c1ccccc1C2=O [reactive blue 2]
inhibition of the Six1-Eya2 interaction [1]: efficiently inhibited

Further lines, with some results ahead:

inhibition of the Six1-Eya2 interaction [1]: efficiently inhibited
Compound: O=C1c2ccccc2C(=O)c2c(NCCc3ccc(O)cc3)ccc(NCCc3ccc(O)cc3)c21 [JFD00244]

IC50 [5]: 10 ± 1.3 µM
IC50 ([2]; read-out: IC50, CtBP1-E1A peptide interaction, 3 μM CtBP1, 5 nM FITC-E1A peptide): 0.61 ± 0.12 µM
maximal activity as CtBP1 substrate [8]: 28.5 ± 4.9 nmol/min/mg protein
IC50 ([3]; read-out: IC50, inhibition of the CtBP1-E1A interaction): 2.9 µM
Compound: O=C1C(SCCO)=C(SCCO)C(=O)c2ccccc21 [NSC95397]
inhibition of LDH (pyruvate reduction) ([4]; 5 μM pyruvate, up to 100 μM compound): did not significantly inhibit; also recorded: unable to detect any inhibition; also recorded: unable to inhibit
substrate of LDH (NADH consumption without pyruvate) ([4]; increasing concentrations, no pyruvate): nor did it exhibit significant consumption of NADH; also recorded: did not detect a significant loss in NADH levels
inhibition of the Six1-Eya2 interaction [1]: did not inhibit; also recorded: does not inhibit; also recorded: did not detect a loss of AlphaScreen signal
average GI50s over all cell lines [6]: 1.04 µM
luciferase activity, MEF3 promoter [7]: unaltered; also recorded: has no effect
disruption of the CtBP1-peptide interaction (in words) [2]: able to disrupt the interaction; also recorded: efficiently inhibits
luciferase activity, E-cadherin promoter [9]: able to disrupt CtBP-mediated transcriptional repression; also recorded: increased with increasing concentrations; also recorded: can reverse CtBP-mediated transcriptional repression
disruption of the CtBP1-E1A interaction (in words) [3]: able to disrupt the interaction; also recorded: efficiently inhibits

inhibition of the Six1-Eya2 interaction [1]: efficiently inhibited
Compound: O=C1O/C(=C/Br)CCC1c1cccc2ccccc12 (centres unmarked) [bromoenol lactone]

LDH activity with substrate [4]: 9680 ± 558 nmol/min/mg protein
Compound: CC(=O)C(=O)O [pyruvate]
